In the library only some 1.9% were active in any assay of this set; here they are far more common.
SUMO1-SIM PPI: SUMO1-SIM interaction modulation | P63165 | SUMO1 binding to a labelled peptide, TR-FRET, 1 h | inhibition, % at 20 µM | actives 0.33% (n = 360,000) | AID 602429; in the data active = inhibition above about 37%
Target sequence (P63165 whole entry, looked up): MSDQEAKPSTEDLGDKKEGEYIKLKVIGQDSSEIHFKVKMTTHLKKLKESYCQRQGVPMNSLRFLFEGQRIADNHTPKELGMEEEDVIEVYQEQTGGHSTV
LMPTP block: blocks human LMPTP phosphatase; recombinant LMPTP-A, OMFP fluorogenic substrate, fluorescence intensity; AID 651560; actives 0.22% (n = 360,000); P24666; inhibition, % at 20 µM;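 active = compounds that cut the enzyme signal by at least half of the control window in the single-dose screen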
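Test system: LMPTP-A phosphatase enzyme. Amount: LMPTP-A at 0.625 nM final in the reaction. Reagent: OMFP substrate, 400 µM final. Times: 50 min at room temperature. Signal: endpoint fluorescence intensity from OMFP dephosphorylation. Read-out basis: % inhibition. Benchmarks: no-enzyme and uninhibited controls.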
Scp1 inh: blocks human Scp-1 phosphatase activity; actives 0.88% (n = 340,000); inhibition, % at 20 µM; Recombinant Scp1, phosphopeptide, malachite green phosphate absorbance;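 active = inhibition above about 50% at 20 µM, limit read from the data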
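Times: enzyme reaction 45 min at room temperature, colour 5 min, stabilisation 30 min. Material: SCP-1 catalytic fragment, aa 76-261. Medium: Acidic Tris acetate buffer with magnesium and detergent. Signal: colorimetric free-phosphate detection, absorbance 630 nm. Read-out basis: % inhibition of SCP-1 phosphate liberation. Reagent: Phosphorylated 17-residue peptide substrate.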
STEP inh: blocks human striatal-enriched tyrosine phosphatase | AID 588621 | inhibition, % at 20 µM | recombinant STEP, OMFP fluorogenic substrate, fluorescence | actives 0.25% (n = 360,000);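 active = inhibition at 20 µM, scaled per plate between control wells, above about 37%, limit read from the data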
Target sequence (P54829 whole entry, looked up): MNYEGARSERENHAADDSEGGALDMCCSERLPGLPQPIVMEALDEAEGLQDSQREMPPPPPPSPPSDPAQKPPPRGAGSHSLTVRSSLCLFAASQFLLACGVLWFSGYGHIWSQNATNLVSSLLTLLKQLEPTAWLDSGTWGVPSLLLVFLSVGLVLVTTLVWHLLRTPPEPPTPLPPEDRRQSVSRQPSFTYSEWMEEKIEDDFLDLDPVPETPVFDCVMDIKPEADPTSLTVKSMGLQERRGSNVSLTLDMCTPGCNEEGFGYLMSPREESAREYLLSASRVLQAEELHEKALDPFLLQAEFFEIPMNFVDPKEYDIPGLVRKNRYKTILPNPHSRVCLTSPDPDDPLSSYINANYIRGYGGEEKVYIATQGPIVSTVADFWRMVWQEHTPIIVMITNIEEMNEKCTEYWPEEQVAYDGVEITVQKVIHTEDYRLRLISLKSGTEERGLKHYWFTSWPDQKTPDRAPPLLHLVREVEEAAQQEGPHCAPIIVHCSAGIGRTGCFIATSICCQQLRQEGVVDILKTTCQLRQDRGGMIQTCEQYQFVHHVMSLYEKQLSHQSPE
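Measure: Control-normalized % inhibition with plate pattern correction | Test system: STEP phosphatase, cell-free reaction | Medium: pH 6.0 Bis-Tris with DTT and Tween 20 | Technique: Fluorescence, 480/540 nm | Times: Reaction 20 min, ambient temperature | Doses: Single compound dose of 20 µM, 1% DMSO final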
FAS TE block: FAS thioesterase (human) inhibition; inhibition, % at 15 µM; recombinant FAS-TE, OMFH fluorogenic substrate, fluorescence endpoint; actives 0.67% (n = 360,000); P49327;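 active = compounds whose normalised, plate-corrected inhibition of enzyme fluorescence in the single-dose primary screen is 50% or more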
FAS-TE inh conf: FAS thioesterase (human) inhibition, confirmation. recombinant FAS-TE, OMFH fluorogenic substrate, fluorescence. actives 45% (n = 2,300). shares compounds with FAS TE block. inhibition, % at 15 µM;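 active = compounds inhibiting the enzyme by at least 50% at 15 µM in any one of the replicates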
Numbers stand for hits; i = inactive; nt = no result given.

SMILES	SUMO1-SIM PPI	LMPTP block	Scp1 inh	STEP inh	FAS TE block	FAS-TE inh conf
Cc1cccc(N2C(=O)CC(Sc3nc(-c4ccccc4)c4cc(Cl)ccc4n3)C2=O)c1 (configuration not stated)	44.2	i	i	i	65.9	i
CC(C)C1C(=O)N(Cc2cn(CCC3OCCCO3)nn2)CCS(=O)(=O)N1Cc1ccc(-c2ccc(Cl)nc2)cc1 (configuration not stated)	i	i	nt	i	i	nt
Cc1cc(NC(=O)CSc2nc3[nH]c(=O)cc(O)c3s2)ccc1Br	i	i	i	i	i	nt
Cc1ccc(NC(=O)CN(C)Cc2nc3c(Br)cc(Br)cc3c(=O)[nH]2)cc1	i	i	i	i	i	nt
O=C(NCCc1ccc(F)cc1)N[C@@H](Cc1ccccc1)C(=O)O	i	i	i	i	i	nt
COc1ccc(NC(=O)N(C)C[C@H]2OCCCC[C@H](C)Oc3ccc(NS(=O)(=O)c4cn(C)cn4)cc3C(=O)N([C@H](C)CO)C[C@@H]2C)cc1	i	i	nt	i	i	nt
CCOC1=C2[C@H](c3ccccc3)N(S(=O)(=O)c3ccc(C)cc3)[C@H](C(C)C)[C@H]2n2c(=O)n(-c3ccccc3)c(=O)n2C1	i	i	nt	i	60	i
N#Cc1cccnc1N1CCN(C(=O)c2cccc3c2C(=O)c2ccc(-c4ccc(Cl)c(C(F)(F)F)c4)cc2S3(=O)=O)CC1	i	i	i	i	80	i
O=C(COC(=O)c1cc([N+](=O)[O-])ccc1N1CCOCC1)Nc1c(Cl)cccc1Cl	i	i	i	i	67	75
Cc1ccccc1-n1cnc2c(sc3nc(N4CCOCC4)c4c(c32)CCCC4)c1=O	i	i	i	i	66	i
COc1ccc(S(=O)(=O)N(C)C[C@@H]2OCCCC[C@@H](C)Oc3ccc(NS(=O)(=O)c4cccs4)cc3C(=O)N([C@H](C)CO)C[C@@H]2C)cc1	i	i	nt	i	67.0	i
CN(CC(=O)Nc1c(Cl)cccc1Cl)C(=O)c1ccc2nc[nH]c2c1	i	i	i	i	i	nt
COc1cc(/C=N/NC(=O)Cc2ccccc2)ccc1Oc1ccc([N+](=O)[O-])cc1[N+](=O)[O-]	i	i	i	i	59	i
COc1ccc(C(=O)COC(=O)c2cc([N+](=O)[O-])ccc2N2CCOCC2)c(OC)c1	i	i	i	i	75	75
O=C(COC(=O)CC1CC2CCC1C2)Nc1cc([N+](=O)[O-])ccc1F (configuration not stated)	i	i	i	i	80	87
COc1ccc([N+](=O)[O-])cc1NC(=O)CCC(=O)c1cccs1	i	i	i	i	65	48
CCN1C(=O)[C@H]2[C@@H](c3ccc(-c4cccc(Cl)c4)cc3)N[C@@](CC(C)C)(C(=O)OC)[C@H]2C1=O	i	i	i	i	52	i
CN(C)c1cccc2c(S(=O)(=O)NC(=O)[C@H]3O[C@@H](n4cnc5c(N)ncnc54)[C@H](O)[C@@H]3O)cccc12	i	i	nt	i	i	nt
COc1ccc(/C=C(\NC(=O)c2ccc([N+](=O)[O-])cc2)C(=O)NCCCN2CCOCC2)cc1	i	i	i	i	76	79
C[C@@H]1CN([C@@H](C)CO)C(=O)CCCn2nncc2CO[C@@H]1CN(C)S(=O)(=O)c1ccc(Oc2ccccc2)nc1	i	i	nt	i	i	nt
COc1ccc(C(=O)COC(=O)c2cc(S(=O)(=O)N3CCCCC3)ccc2N2CCOCC2)c(OC)c1	i	i	i	i	73	i
COc1ccc(/C=C(\NC(=O)c2ccc([N+](=O)[O-])cc2)C(=O)NCCN2CCOCC2)cc1	i	i	i	i	64	73
O=C(CSc1ccc([N+](=O)[O-])cn1)Nc1cc(C(F)(F)F)ccc1N1CCOCC1	i	i	i	i	56	i
NC(=O)[C@@H]1CC2(CC(c3cccc(NC(=O)CC(c4ccccc4)c4ccccc4)c3)=NO2)CN1C(=O)COc1ccc(Cl)cc1 (some centres not stated)	i	i	i	i	60	i
CCC(C)n1c(=S)[nH]c2c(sc3ccc([N+](=O)[O-])cc32)c1=O (configuration not stated)	i	i	i	i	54	51
SMILES	SUMO1-SIM PPI	LMPTP block	Scp1 inh	STEP inh	FAS TE block	FAS-TE inh conf
O=C(Nc1ccc2c(c1)OCCO2)C(c1ccncc1)n1c(=O)c(-c2cc3ccccc3[nH]2)nc2ccccc21 (configuration not stated)	i	i	nt	nt	nt	nt
CCCOc1ccc(NC(=O)CC2C(=O)N(CC)C(=S)N2Cc2cccs2)cc1 (configuration not stated)	i	i	i	i	59	65
Cc1ccc(S(=O)(=O)N(C)C)cc1-n1c(SCC(=O)Nc2ccc(F)cc2)nc2ccccc2c1=O	i	i	i	i	54	i
CC(=O)N1CCC(C(=O)N2c3ccccc3N=C(c3ccc4c(c3)OCO4)C2C(=O)Nc2c(C)cccc2C)CC1 (configuration not stated)	i	i	nt	nt	nt	nt
O=C(CN1C(=O)NC2(CCCc3ccccc32)C1=O)N1CCCCC1 (configuration not stated)	i	i	i	i	i	nt
O=C1OCCN1C(=O)[C@H]1[C@H](c2ccccc2)C(c2ccc(F)cc2)=NN1c1ccc(Br)cc1	i	i	i	i	98.4	i
Cc1ccc(COC(=O)c2cc([N+](=O)[O-])ccc2N2CCOCC2)cc1	i	i	nt	i	53.9	52.0
CCN(C[C@H]1N[C@@](Cc2ccccc2)(C(=O)OC)[C@H]2C(=O)N(Cc3ccccc3)C(=O)[C@@H]12)C(=O)Nc1ccc(C)cc1	i	i	i	i	i	nt
O=C(O)COc1ccccc1/C=N/NC(=O)CN1CCN(S(=O)(=O)c2ccc(Br)cc2)CC1	i	i	i	i	i	nt
O=[N+]([O-])c1ccc(C(O)C(CO)NC(=S)Nc2ccccc2)cc1 (configuration not stated)	i	i	i	i	59	55
Cc1ccc(NC(=O)Cn2nc(C)c([N+](=O)[O-])c2C)cc1Cl	i	i	i	i	i	nt
C[C@@H]1CN([C@H](C)CO)S(=O)(=O)c2ccc(C#Cc3ccccc3F)cc2O[C@@H]1CN(C)C(=O)Cc1ccccc1	i	i	nt	i	70	41
COC(=O)C1=C(C)NC(C)=C(C(=O)OC)C1c1ccc(OC(=O)c2oc3ccccc3c2C)c(OC)c1	i	i	i	i	52	i
CN1c2ccccc2C(C)(C)C12CC(c1cccc(S(=O)(=O)N3CCCC3)c1)=NO2 (configuration not stated)	i	i	i	i	74.1	i
NS(=O)(=O)c1cccc(NC(=O)CSc2nc3nc(-c4cccs4)cc(C(F)(F)F)c3c(=O)[nH]2)c1	i	i	i	i	i	nt
N#C/C(=C\c1ccc(OCc2ccc(Cl)cc2)cc1)C(=O)Nc1cccc(C(=O)O)c1	66	i	i	58	53	i

Screening results from PubChem.
